Measured values as given in ChEMBL document CHEMBL1133168, “Synthesis and SAR of 4-aryl-2-hydroxy-4-oxobut-2-enoic acids and esters and 2-amino-4-aryl-4-oxobut-2-enoic acids and esters: potent inhibitors of kynurenine-3-hydroxylase as potential neuroprotective agents” (J Med Chem, 2000).

Target: Kynurenine 3-monooxygenase (Rattus norvegicus, UniProt O88867)
Test: Inhibition of Kynurenine-3-hydroxylase enzyme isolated from the rat liver
Summary of the method: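 Enzyme source: P2 mitochondrial pellet from rat liver, resuspended in 0.32 M sucrose. Activity measured as ³HOH release from 3-[³H]-L-kynurenine at its K_m concentration, 37 °C, under conditions linear with time and enzyme protein. Five inhibitor concentrations tested. IC50 taken as the mean of at least 2 experiments run in duplicate, with variation <20%.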

Chain of Kynurenine 3-monooxygenase (O88867 whole entry): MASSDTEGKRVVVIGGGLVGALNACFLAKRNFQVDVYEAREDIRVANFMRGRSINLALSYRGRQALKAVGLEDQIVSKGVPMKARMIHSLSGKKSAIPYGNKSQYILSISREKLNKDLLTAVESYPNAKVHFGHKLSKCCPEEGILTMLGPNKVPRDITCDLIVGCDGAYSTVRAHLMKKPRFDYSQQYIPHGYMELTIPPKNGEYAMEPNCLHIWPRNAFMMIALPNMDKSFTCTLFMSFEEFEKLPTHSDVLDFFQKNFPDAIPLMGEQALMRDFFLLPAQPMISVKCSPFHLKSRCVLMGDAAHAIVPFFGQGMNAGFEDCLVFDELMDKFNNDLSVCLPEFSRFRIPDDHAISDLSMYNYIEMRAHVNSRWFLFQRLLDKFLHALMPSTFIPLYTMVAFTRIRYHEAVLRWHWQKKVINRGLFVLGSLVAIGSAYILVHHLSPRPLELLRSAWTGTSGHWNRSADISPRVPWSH

Structure (SMILES) | IC50
COC(=O)C(=O)/C=C(\O)c1cccc(Br)c1 | 2100 nM
COC(=O)C(=O)/C=C(\O)c1cccc(F)c1 | 1600 nM
O=C(O)C(=O)/C=C(\O)c1cccc(Br)c1 | 1700 nM
COC(=O)C(=O)/C=C(\O)c1ccc(Br)cc1 | 1900 nM
O=C(O)C(=O)/C=C(\O)c1ccc(F)c(F)c1 | 120 nM
N/C(=C\C(=O)c1cccc(Cl)c1)C(=O)O | 2400 nM
O=C(O)C(=O)/C=C(\O)c1cccc(Cl)c1 | 320 nM
COC(=O)C(=O)/C=C(\O)c1ccc(F)c(Cl)c1 | 2600 nM
O=C(O)C(=O)/C=C(\O)c1ccc(F)c(Cl)c1 | 270 nM
O=C(O)C(=O)/C=C(\O)c1cccc(F)c1 | 580 nM
COC(=O)C(=O)/C=C(\O)c1ccc(F)c(F)c1 | 3300 nM
Cc1cc(/C(O)=C/C(=O)C(=O)O)ccc1Cl | 1700 nM
COC(=O)C(=O)/C=C(\O)c1cccc(Cl)c1 | 1900 nM
N/C(=C\C(=O)c1ccc(F)c(Cl)c1)C(=O)O | 820 nM
NC(CC(=O)c1cccc([N+](=O)[O-])c1)C(=O)O (racemic) | 8000 nM
N[C@@H](CC(=O)c1cccc([N+](=O)[O-])c1)C(=O)O | 4000 nM
COC(=O)C(=N)/C=C(\O)c1ccc(F)c(F)c1 | 3600 nM
COC(=O)C(=O)/C=C(\O)c1ccc(Cl)c(Cl)c1 | 1900 nM
COC(=O)C(=O)/C=C(\O)c1cccc(F)c1F | 8100 nM
COC(=O)C(=O)/C=C(\O)c1ccc(Cl)c(C)c1 | 4900 nM
COC(=O)C(=N)/C=C(\O)c1cccc(Cl)c1 | 7900 nM
O=C(O)C(=O)/C=C(\O)c1ccc(Cl)cc1 | 3000 nM
COC(=O)C(=O)/C=C(\O)c1ccc(Cl)c([N+](=O)[O-])c1 | 11200 nM
N/C(=C\C(=O)c1ccc(Cl)c(Cl)c1)C(=O)O | 1000 nM
N/C(=C\C(=O)c1ccc(F)c(F)c1)C(=O)O | 1500 nM
O=C(O)C(=O)/C=C(\O)c1ccc(Cl)c([N+](=O)[O-])c1 | 2000 nM

Target: Kynurenine 3-monooxygenase (Rattus norvegicus) (UniProt O88867)
Sequence (O88867 whole entry, looked up): as the sequence (O88867 whole entry) above
Test: Inhibition of Kynurenine-3-hydroxylase enzyme isolated from the rat liver at 10 uM

Structure (SMILES) | inhibition
N/C(=C\C(=O)c1ccc(F)cc1)C(=O)O | 41%
N/C(=C\C(=O)c1ccccc1Cl)C(=O)O | 19%
COC(=O)C(=N)/C=C(\O)c1ccc(Cl)c(Cl)c1 | 37%
O=C(O)C(=O)/C=C(\O)c1ccccc1[N+](=O)[O-] | 24%
O=C(O)C(=O)/C=C(\O)c1ccccc1 | 0%
N/C(=C\C(=O)c1cccc(Cl)c1Cl)C(=O)O | 32%
COC(=O)C(=O)/C=C(\O)c1ccc(F)cc1 | 22%
N/C(=C\C(=O)c1ccc(Cl)cc1)C(=O)O | 33%
COC(=O)C(=O)/C=C(\O)c1ccccc1[N+](=O)[O-] | 1%
COC(=O)C(=N)/C=C(\O)c1ccc(F)c(Cl)c1 | 4%
COC(=O)C(=N)/C=C(\O)c1ccc(Cl)cc1 | 13%
COC(=O)C(=N)/C=C(\O)c1cccc(Br)c1 | 0%
COC(=O)C(=O)/C=C(/O)c1ccc(C)cc1 | 12%
COC(=O)C(=N)/C=C(\O)c1ccc(C)cc1 | 4%
COC(=O)C(=N)/C=C(\O)c1ccc(F)cc1 | 1%
COC(=O)C(=N)/C=C(\O)c1ccccc1Cl | 31%
COC(=O)C(=N)/C=C(\O)c1cccc(Cl)c1Cl | 33%
COC(=O)C(=O)/C=C(\O)c1ccccc1 | 23%
COC(=O)C(=N)/C=C(\O)c1ccc(Br)cc1 | 0%
COC(=O)C(=O)/C=C(\O)c1cccc(Cl)c1Cl | 14%
COC(=O)C(=O)/C=C(\O)c1ccc(Cl)cc1 | 38%
N/C(=C\C(=O)c1ccccc1)C(=O)O | 17%
COC(=O)C(=N)/C=C(\O)c1ccccc1 | 3%
COC(=O)C(=N)/C=C(\O)c1cccc(F)c1 | 0%
O=C(O)C(=O)/C=C(\O)c1ccccc1Cl | 33%
COC(=O)C(=O)/C=C(\O)c1ccccc1Cl | 31%
O=C(O)C(=O)/C=C(\O)c1cccc(Cl)c1Cl | 33%
COC(=O)C(=N)/C=C(\O)c1ccc(Cl)c(C)c1 | 0%
